This is an account of results in ChEMBL document CHEMBL1157145, “Cytotoxic activity of proflavine diureas: synthesis, antitumor, evaluation and DNA binding properties of 1',1''-(acridin-3,6-diyl)-3',3''-dialkyldiureas” (Bioorg Med Chem, 2008).

One test relates to DNA. The experiment in a line: Binding affinity to calf thymus DNA at 4 uM by fluorescence spectrophotometric titration. Conditions: Bos taurus. Format: nucleic-acid assay. Put shortly:
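ctDNA sonicated in TE buffer, concentration taken from A260 and given in base pairs. Compound (4 µM) in 0.01 M Tris, pH 7.4, 25 °C titrated with ctDNA (0–55 µM bp) until spectra stopped changing. Excitation 424 nm, slit widths 10 nm; binding constant derived from the change in emission.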

The test system of another test is HCT-116. The experiment in a line: Cytotoxicity against human HCT116 cells after 72 hrs by MTT assay. The class given is functional, cell-based.
Another test relates to HeLa. The experiment in a line: Cytotoxicity against human HeLa cells after 48 hrs by MTT assay. Format: functional, cell-based.

Consider `Nc1ccc2cc3ccc(N)cc3nc2c1`, for which, in the test on DNA, the K was determined as 7.95 ×10⁵ /M.
`CC(C)C1=Cc2ccc3c(c2C(=O)C1=O)CCCC3(C)C` [MILTIRONE]: the Activity in the test on HCT-116 came out at 12.39 µM.
For the compound `COc1cc([C@@H]2c3cc4c(cc3[C@@H](O[C@@H]3O[C@@H]5CO[C@@H](C)O[C@H]5[C@H](O)[C@H]3O)[C@H]3COC(=O)[C@H]23)OCO4)cc(OC)c1O` [ETOPOSIDE], the IC50 (usually the concentration that gives 50% inhibition) with HeLa worked out at 2900 nM.
